Experimental data published in ChEMBL document CHEMBL4385606, “3,5,7-Substituted Pyrazolo[4,3- d]pyrimidine Inhibitors of Cyclin-Dependent Kinases and Their Evaluation in Lymphoma Models” (J Med Chem, 2019).
Active and inactive are the calls of the source. The rule behind the calls is not given here.

Assays:
Homo sapiens [1] = species: Homo sapiens; test: Induction of apoptosis in human Mino cells assessed as caspase 7 activation at 1.5 to 12.5 nM after 24 hrs by immunoblotting analysis; format: functional, cell-based
In short: (§1)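 Lymphoma cell lines were cultured as the providers instruct and exposed to compound at several doses or for several times. Lysates were run on SDS-PAGE and blotted to nitrocellulose. Blots were blocked, incubated overnight with primary antibodies diluted in PBS with 5% milk and 0.1% Tween 20, then with peroxidase-conjugated secondaries, and detected by chemiluminescence on a CCD camera.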

G-361 = test: Antiproliferative activity against human G361 cells assessed as growth inhibition measured after 72 hrs by calcein AM dye-based fluorescence assay; format: functional, cell-based; conditions: G-361, 72 h
In short: (§2)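 Cells exposed in triplicate to six concentrations for 72 h; calcein AM added for 1 h, live-cell fluorescence read at 485/538 nm (ex/em). GI50 taken from dose-response curves.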

[2] = biological target: Cyclin-dependent kinase 9 (Homo sapiens) (UniProt P50750); test: Inhibition of CDK9 in human Mino cells assessed as decrease in phosphorylation of Rb at Ser 608 residue at 12.5 nM by immunoblotting analysis; format: cell-based; conditions: TDE = time-dependent effect
Sequence of Cyclin-dependent kinase 9 (Homo sapiens) (P50750 whole entry): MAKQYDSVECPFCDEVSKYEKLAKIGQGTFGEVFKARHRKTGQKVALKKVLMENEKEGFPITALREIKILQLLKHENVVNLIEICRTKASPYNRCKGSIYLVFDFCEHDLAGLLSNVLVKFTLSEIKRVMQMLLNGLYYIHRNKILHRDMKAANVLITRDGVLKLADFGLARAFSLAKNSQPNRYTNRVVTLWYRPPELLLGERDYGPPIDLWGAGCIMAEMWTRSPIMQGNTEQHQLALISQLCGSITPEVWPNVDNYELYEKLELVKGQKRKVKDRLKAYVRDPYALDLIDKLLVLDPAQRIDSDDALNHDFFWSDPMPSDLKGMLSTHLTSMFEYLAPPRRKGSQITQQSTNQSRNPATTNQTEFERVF
In short: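 MINO lymphoma cells exposed to 12.5 nM for up to 24 h (time course). Lysates separated by SDS-PAGE, transferred to nitrocellulose, probed overnight with specific primary antibodies diluted in PBS with 5% milk and 0.1% Tween 20, then peroxidase-conjugated secondaries; chemiluminescence imaged with a CCD camera.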

Mus musculus [3] = test: Ex vivo antitumor activity against human Mino cells xenografted NSG mouse decrease in phosphorylation of RNA polymerase 2 C-terminal domain at Ser 2 residue at 5 to 10 mg/kg, iv measured after 24 hrs by immunoblotting analysis; format: functional, organism-based
In short: (§3)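 Female NSG mice, 8-12 weeks old, implanted s.c. with lymphoma cells. Once tumors were palpable, mice received a single tail-vein i.v. dose (5 or 10 mg/kg) of compound dissolved in PBS. Mice were euthanized 24 h later. Tumors were excised, filtered through 45 µm nylon mesh and lysed, then proteins were analysed by immunoblotting.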

Homo sapiens [4] = species: Homo sapiens; test: Induction of apoptosis in human Mino cells assessed as reduction in MCL1 expression at 1.5 to 12.5 nM after 24 hrs by immunoblotting analysis; format: functional, cell-based; in short: as §1
K562 = test: Antiproliferative activity against human K562 cells assessed as growth inhibition measured after 72 hrs by calcein AM dye-based fluorescence assay; format: functional, cell-based; conditions: K562, 72 h; in short: as §2
[5] = biological target: Cyclin-dependent kinase 2 (Homo sapiens) (UniProt P24941); test: Inhibition of CDK2 in human Mino cells assessed as decrease in phosphorylation of Rb at Ser 608 residue at 12.5 nM by immunoblotting analysis; format: cell-based; conditions: TDE = time-dependent effect
In short: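 MINO lymphoma cells were treated at 12.5 nM, with time points over 24 h. Lysates were separated by SDS-PAGE and blotted to nitrocellulose. Phospho-RNA polymerase II CTD (Ser2, Ser5) and phospho-Rb (Ser608, Ser780) were probed with primary antibodies overnight and peroxidase-conjugated secondaries. Detection was by chemiluminescence on a CCD camera.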

HeLa = test: Antiproliferative activity against human HeLa cells assessed as growth inhibition measured after 72 hrs by calcein AM dye-based fluorescence assay; format: functional, cell-based; in short: as §2
[6] = Antiproliferative activity against human UPF7U cells assessed as growth inhibition measured after 72 hrs by calcein AM dye-based fluorescence assay; format: functional, cell-based; in short: as §2
Homo sapiens [7] = species: Homo sapiens; test: Induction of apoptosis in human Mino cells assessed as decrease in XIAP level at 1.5 to 12.5 nM after 24 hrs by immunoblotting analysis; format: functional, cell-based; in short: as §1
[8] = Antiproliferative activity against human OCI-Ly2 cells assessed as growth inhibition measured after 72 hrs by calcein AM dye-based fluorescence assay; format: functional, cell-based; in short: as §2
Mus musculus [9] = test: Ex vivo antitumor activity against human Mino cells xenografted NSG mouse assessed as down regulation of XIAP expression at 5 to 10 mg/kg, iv measured after 24 hrs by immunoblotting analysis; format: functional, organism-based
In short: (§4)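 NSG mice bearing palpable s.c. tumors received a single i.v. dose (5 or 10 mg/kg) and were euthanized after 24 h. Excised tumors were filtered through 45 µm nylon mesh, lysed and run on SDS-PAGE, transferred to nitrocellulose, probed overnight with primary antibodies in PBS with 5% milk and 0.1% Tween 20, then peroxidase secondaries, with chemiluminescent detection.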

Homo sapiens [10] = species: Homo sapiens; test: Induction of apoptosis in human UPF1H cells assessed as reduction in XIAP expression at 12.5 to 100 nM after 24 hrs by immunoblot analysis; format: functional, cell-based; in short: as §1
Mus musculus [11] = test: Ex vivo antitumor activity against Maver1 xenografted NSG mouse assessed as down regulation of XIAP expression at 10 mg/kg, iv measured after 24 hrs by immunoblotting analysis; format: functional, organism-based; in short: as §4
Maver1 [12] = test: Induction of apoptosis in human Maver1 cells assessed as reduction in XIAP expression at 1.5 to 12.5 nM after 24 hrs by immunoblot analysis; format: functional, cell-based; in short: as §1
HCT-116 = test: Antiproliferative activity against human HCT116 cells assessed as growth inhibition measured after 72 hrs by calcein AM dye-based fluorescence assay; format: functional, cell-based; conditions: HCT-116, 72 h; in short: as §2
Ramos = test: Antiproliferative activity against human Ramos cells assessed as growth inhibition measured after 72 hrs by calcein AM dye-based fluorescence assay; format: functional, cell-based; in short: as §2
Maver1 [13] = test: Antitumor activity against human Maver1 cells xenografted in NSG mouse assessed as inhibition of tumor growth at 10 mg/kg, iv administered daily measured every day during compound dosing by caliper method; format: functional, organism-based
In short: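 Female NSG mice, 8-12 weeks old, given cells s.c.; once all had palpable tumors, daily i.v. tail-vein dosing at 10 mg/kg in PBS. Two perpendicular tumor diameters measured daily by caliper. Study ended when any mouse's tumor reached ≥2 cm. Groups: MINO n=10, MAVER-1 n=12, Hbl-2 n=8, VFN-M1 PDX n=10.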

Homo sapiens [14] = species: Homo sapiens; test: Induction of apoptosis in human Mino cells assessed as caspase 7 activation at 12.5 nM after 2 to 24 hrs by immunoblotting analysis; format: functional, cell-based; in short: as §1
Mus musculus [15] = test: Ex vivo antitumor activity against human UPF1H cells xenografted NSG mouse decrease in phosphorylation of RNA polymerase 2 C-terminal domain at Ser 2 residue at 5 to 10 mg/kg, iv measured after 24 hrs by immunoblotting analysis; format: functional, organism-based; in short: as §3
SU-DHL10 = test: Antiproliferative activity against human SUDHL10 cells assessed as growth inhibition measured after 72 hrs by calcein AM dye-based fluorescence assay; format: functional, cell-based; conditions: SU-DHL10, 72 h; in short: as §2
Mus musculus [16] = test: Ex vivo antitumor activity against patient derived VFN-M1 cells xenografted NSG mouse assessed as cleavage of PARP1 at 10 mg/kg, iv measured after 24 hrs by immunoblotting analysis; format: functional, organism-based; in short: as §3
Homo sapiens [17] = species: Homo sapiens; test: Induction of apoptosis in human Mino cells assessed as induction of PARP1 cleavage at 1.5 to 12.5 nM after 24 hrs by immunoblotting analysis; format: functional, cell-based; in short: as §1
OCI-Ly3 = test: Antiproliferative activity against human OCI-LY3 cells assessed as growth inhibition measured after 72 hrs by calcein AM dye-based fluorescence assay; format: functional, cell-based; conditions: OCI-Ly3, 72 h; in short: as §2

CC(C)c1n[nH]c2c(NCc3ccc(-c4ccccn4)cc3)nc(SCCN)nc12
Activity (Homo sapiens [1]): Active | GI50 (G-361): 36 nM | IC50 (G-361): 36 nM | inhibition [2]: Tde | Activity (Mus musculus [3]): Active | Activity (Homo sapiens [4]): Active | GI50 (K562): 36 nM | IC50 (K562): 36 nM | inhibition [5]: Tde | GI50 (HeLa): 21.6 nM | IC50 (HeLa): 17 nM | GI50 [6]: 12 nM | IC50 [6]: 12 nM | Activity (Homo sapiens [7]): Active | GI50 [8]: 23 nM | IC50 [8]: 23 nM | Activity (Mus musculus [9]): Active | Activity (Homo sapiens [10]): Active | Activity (Mus musculus [11]): Active | Activity (Maver1 [12]): Active | GI50 (HCT-116): 21.6 nM | IC50 (HCT-116): 22 nM | GI50 (Ramos): 44 nM | IC50 (Ramos): 44 nM | TGI (Maver1 [13]): Active | Activity (Homo sapiens [14]): Active | Activity (Mus musculus [15]): Active | GI50 (SU-DHL10): 17 nM | IC50 (SU-DHL10): 17 nM | Activity (Mus musculus [16]): Active | Activity (Homo sapiens [17]): Active | GI50 (OCI-Ly3): 7 nM | IC50 (OCI-Ly3): 7 nM
